Assay results from paper PMC5045800 (Journal of chromatography. B, Analytical technologies in …, 2016).

Assays:
[1] = Stability of oncrasins in rat plasma; type: in vitro ADME; settings: for Stability after 2 h at room temperature: bench-top, 2 h (data not shown); for Three freeze-thaw cycles stability, percent of nominal concentration: freeze −80°C / thaw RT; for Three freeze-thaw cycles stability, percent of nominal concentration / Long term -80°C (14 days) stability, percent of nominal concentration / Short-term (1h) stability, percent of nominal concentration: n=3, mean ± SD; for Short-term (1h) stability, percent of nominal concentration: room temperature bench-top 1 h
Procedure, shortened: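 Blank rat plasma was spiked at low and high QC levels, three replicates per level, then measured by LC-MS/MS against freshly prepared samples at the same concentrations. Results are percent of nominal. Short-term bench-top: room temperature for 1, 2 and 3 h. Freeze-thaw: three cycles of −80°C freezing and room-temperature thawing. Long-term: 14 days of storage.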

[2] = Stability of processed sample; type: in vitro ADME, rat; settings: plasma extracts; for Deviation from nominal concentration after 24 h in the auto-sampler: 24 h at 15°C (data not shown); for Auto-sampler at 15°C (1h) stability, percent of nominal concentration: n=3, mean ± SD
Procedure, shortened: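 Spiked rat plasma (50 μL) was mixed with 100 μL acetonitrile internal-standard working solution (125 ng/mL) and centrifuged at 20,800 x g for 5 min at 4°C. The supernatant extracts were held in the auto-sampler at 15°C for 1 h and 24 h. They were then compared with freshly obtained extracts at low and high QC levels in triplicate, by LC-MS/MS.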

[3] = Pharmacokinetic study in rats after intravenous oncrasin-266 formulation; type: in vivo, Sprague-Dawley rats; settings: mean ± SD, n=5; for AUC / Cmax: rat plasma; for Cl / Vd / t1/2: rat
Procedure, shortened: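 Male adult Sprague-Dawley rats received the prodrug formulation IV through a jugular vein cannula at 10, 25 or 50 mg/kg (n=5 per dose). Blood (200 μL) was drawn predose and at 0.0167 to 48 h into heparinized tubes. Plasma was spun at 20,800 x g for 3 min and kept at −80°C. Urine was collected over 0–24 h. Analytes were quantified by validated LC-MS/MS. Each rat's profile was analysed noncompartmentally.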

[4] = analyte after I.V. oncrasin-266 formulation 10 mg/kg
[5] = analyte after I.V. oncrasin-266 formulation 25 mg/kg
[6] = analyte after I.V. oncrasin-266 formulation 50 mg/kg

Row | Structure (SMILES) | Stability after 2 h at room temperature [1] | Deviation from nominal concentration after 24 h in the auto-sampler [2] [%] | AUC [3, 4] [µg·h/mL] | Cmax [3, 4] [µg/mL] | AUC [3, 5] [µg·h/mL] | Cmax [3, 5] [µg/mL] | AUC [3, 6] [µg·h/mL] | Cmax [3, 6] [µg/mL] | Cl [3, 4] [L/kg] | Vd [3, 4] [L/kg] | t1/2 [3, 4] [h] | Cl [3, 5] [L/kg] | Vd [3, 5] [L/kg] | t1/2 [3, 5] [h] | Cl [3, 6] [L/kg] | Vd [3, 6] [L/kg] | t1/2 [3, 6] [h] | further results
1 | O=Cc1cn(Cc2cccc(Cl)c2)c2ccccc12 [NSC-741908] | remained stable | ≤ 15 | 0.50 ± 0.42 | 1.56 ± 1.55 | 0.11 ± 0.03 | 0.33 ± 0.12 | 0.68 ± 0.42 | 2.14 ± 1.73 | 75.73 ± 86.14 | 47.04 ± 33.52 | 1.19 ± 0.93 | 254.62 ± 108.12 | 443.15 ± 71.91 | 1.31 ± 0.39 | 103.60 ± 67.32 | 137.64 ± 33.49 | 1.16 ± 0.52 | Three freeze-thaw cycles stability, percent of nominal concentration ([1]; nominal 1 ng/mL): 110.20 ± 6.79%; Three freeze-thaw cycles stability, percent of nominal concentration ([1]; nominal 100 ng/mL): 95.15 ± 4.53%; Long term -80°C (14 days) stability, percent of nominal concentration ([1]; nominal 1 ng/mL): 112.67 ± 2.45%; Long term -80°C (14 days) stability, percent of nominal concentration ([1]; nominal 100 ng/mL): 93.46 ± 5.62%; Short-term (1h) stability, percent of nominal concentration ([1]; nominal 1 ng/mL): 101.00 ± 12.58%; Short-term (1h) stability, percent of nominal concentration ([1]; nominal 100 ng/mL): 99.21 ± 5.62%; Auto-sampler at 15°C (1h) stability, percent of nominal concentration ([2]; nominal 1 ng/mL): 113.44 ± 6.90%; Auto-sampler at 15°C (1h) stability, percent of nominal concentration ([2]; nominal 100 ng/mL): 100.25 ± 2.67%
2 | OCc1cn(Cc2cccc(Cl)c2)c2ccccc12 [Oncrasin-72] | remained stable | ≤ 15 | 2.22 ± 0.33 | 15.55 ± 5.33 | 7.15 ± 1.96 | 52.44 ± 16.75 | 23.70 ± 7.95 | 54.79 ± 30.6 | 4.56 ± 0.7 | 45.06 ± 16.70 | 7.01 ± 2.81 | 3.62 ± 0.77 | 42.55 ± 24.3 | 7.74 ± 3.95 | 2.30 ± 0.74 | 27.78 ± 10.36 | 8.28 ± 1.34 | Three freeze-thaw cycles stability, percent of nominal concentration ([1]; nominal 2 ng/mL): 97.53 ± 5.94%; Three freeze-thaw cycles stability, percent of nominal concentration ([1]; nominal 200 ng/mL): 101.23 ± 10.03%; Long term -80°C (14 days) stability, percent of nominal concentration ([1]; nominal 2 ng/mL): 95.02 ± 8.54%; Long term -80°C (14 days) stability, percent of nominal concentration ([1]; nominal 200 ng/mL): 89.14 ± 0.49%; Short-term (1h) stability, percent of nominal concentration ([1]; nominal 2 ng/mL): 94.87 ± 5.31%; Short-term (1h) stability, percent of nominal concentration ([1]; nominal 200 ng/mL): 110.55 ± 3.0%; Auto-sampler at 15°C (1h) stability, percent of nominal concentration ([2]; nominal 2 ng/mL): 94.90 ± 2.54%; Auto-sampler at 15°C (1h) stability, percent of nominal concentration ([2]; nominal 200 ng/mL): 98.05 ± 6.15%
